Assay results as given in ChEMBL document CHEMBL1799953, “Backbone cyclic peptide inhibitors of protein kinase B (PKB/Akt)” (J Med Chem, 2011).
Calls of active or inactive are those of the source. No cut-off for these calls is given here. *1 amine or outer side, *2 acyl side, *3 side chain or, on linkers, in order; H or OH if unused. Where a SMILES comes first, the peptide text is derived from it. Bridges are numbered along the chain shown (N, C = ends). [ ]: non-standard residue; d: D form. N(6-aminohexyl)Gly = O=C(CN(CCCCCCN[*:3])[*:1])[*:2]; NGly(3-aminopropyl) = O=C(CN(CCCN[*:3])[*:1])[*:2]; N(2-Aminoethyl)Gly = O=C(CN(CCN[*:3])[*:1])[*:2]; Heptanedioyl = O=C(CCCCCC(=O)[*:2])[*:1]; Glutaryl = O=C(CCCC(=O)[*:2])[*:1]; Gly(N-(CH2)6NH2) = NCCCCCCNCC(=O)O; Gly(N-2-aminoethyl) = NCCNCC(=O)O; Cha = N[C@@H](CC1CCCCC1)C(=O)O; Gly(N(CH2)3NH2) = NCCCNCC(=O)O; Suc = O=C(CCC(=O)[*:2])[*:1]; hLeu = CC(C)CC[C@H](N)C(=O)O; Nle = CCCC[C@H](N)C(=O)O; Nva = CCC[C@H](N)C(=O)O; Dap = NC[C@H](N)C(=O)O; CO = O=C([*:1])[*:2]; Nlys = NCCCCNCC(=O)O

These compounds were tested against T1, RAC-alpha serine/threonine-protein kinase (Homo sapiens, UniProt P31749) (assay: Inhibition of Akt using RPRTSSF peptide and [gamma32]ATP at 5 uM by cell-free radioactive assay relative to control).
T1 sequence (P31749 whole entry): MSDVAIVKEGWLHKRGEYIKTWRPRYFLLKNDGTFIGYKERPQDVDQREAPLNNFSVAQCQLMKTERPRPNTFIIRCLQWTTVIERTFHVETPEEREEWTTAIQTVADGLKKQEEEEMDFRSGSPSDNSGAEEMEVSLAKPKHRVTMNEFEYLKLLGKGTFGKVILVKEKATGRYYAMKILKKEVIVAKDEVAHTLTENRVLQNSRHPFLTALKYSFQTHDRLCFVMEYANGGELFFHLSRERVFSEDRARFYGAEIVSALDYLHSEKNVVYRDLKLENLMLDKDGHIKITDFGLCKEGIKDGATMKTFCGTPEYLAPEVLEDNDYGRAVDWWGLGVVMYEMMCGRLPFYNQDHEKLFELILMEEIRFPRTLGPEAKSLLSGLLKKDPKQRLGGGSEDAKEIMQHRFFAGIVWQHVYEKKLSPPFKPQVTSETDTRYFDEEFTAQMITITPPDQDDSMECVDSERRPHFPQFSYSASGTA
Summary of the method: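 Cell-free 32P kinase assay: HisΔPHPKBEEEFlag (0.005 units, one-step Ni-NTA partial purification), 50 mM Hepes pH 7.4, 0.1 mM EGTA, 0.1% 2-mercaptoethanol, 10 mM magnesium acetate, 3 μM RPRTSSF substrate, 10 μM [γ32P]ATP (1 μCi/well). Inhibitor at 5 μM. Activity loss expressed as percent of uninhibited reaction.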
In the case of CCC[C@@H]1NC(=O)[C@H](CCCNC(=N)N)NC(=O)[C@@H]2CCCN2C(=O)[C@H](CCCNC(=N)N)NC(=O)CCCCCC(=O)NCCCCCCN(CC(N)=O)C(=O)[C@H](CCC(C)C)NC(=O)[C@H](CN)NC(=O)[C@H](Cc2ccc(O)cc2)NC1=O (RPR[Nva]Y[Dap][hLeu][N(6-aminohexyl)Gly]-NH2; linker N-8 via Heptanedioyl), the inhibition is reported as 30%. In the case of CCC[C@@H]1NC(=O)[C@H](CCCNC(=N)N)NC(=O)CN(C(=O)[C@@H](N)CCCNC(=N)N)CCCNC(=O)NCCCCN(CC(N)=O)C(=O)[C@H](CCC(C)C)NC(=O)[C@H](CN)NC(=O)[C@H](Cc2ccc(O)cc2)NC1=O (H-R[NGly(3-aminopropyl)]R[Nva]Y[Dap][hLeu][Nlys]-NH2; linker 2-8 via CO), the inhibition is reported as 92%. CCC[C@H](NC(=O)[C@H](CCCNC(=N)N)NC(=O)CNCCCCCCN)C(=O)N[C@@H](Cc1ccc(O)cc1)C(=O)N[C@@H](CN)C(=O)N[C@@H](CCC(C)C)C(=O)N(CCN)CC(N)=O (H-[Gly(N-(CH2)6NH2)]R[Nva]Y[Dap][hLeu][Gly(N-2-aminoethyl)]-NH2) showed an inhibition of 64%. In the case of CCC[C@@H]1NC(=O)[C@H](CCCNC(=N)N)NC(=O)[C@@H]2CCCN2C(=O)[C@H](CCCNC(=N)N)NC(=O)CCC(=O)NCCCCN(CC(N)=O)C(=O)[C@H](CCC(C)C)NC(=O)[C@H](CN)NC(=O)[C@H](Cc2ccc(O)cc2)NC1=O (RPR[Nva]Y[Dap][hLeu][Nlys]-NH2; linker N-8 via Suc), the inhibition is reported as 13%. CCC[C@H](NC(=O)[C@H](CCCNC(=N)N)NC(=O)[C@@H](Cc1ccc(O)cc1)NC(=O)[C@@H](N)CCCNC(=N)N)C(=O)N[C@@H](Cc1ccc(O)cc1)C(=O)N[C@@H](CN)C(=O)N[C@@H](CCC(C)C)C(N)=O was tested, and the inhibition was “inactive”. CCC[C@H](NC(=O)[C@H](CCCNC(=N)N)NC(=O)CNCCN)C(=O)N[C@@H](Cc1ccc(O)cc1)C(=O)N[C@@H](CN)C(=O)N[C@@H](CCC(C)C)C(=O)N(CCN)CC(N)=O (H-[Gly(N-2-aminoethyl)]R[Nva]Y[Dap][hLeu][Gly(N-2-aminoethyl)]-NH2) showed an inhibition of 67%. Compound CCC[C@@H]1NC(=O)[C@H](CCCNC(=N)N)NC(=O)[C@@H]2CCCN2C(=O)[C@H](CCCNC(=N)N)NC(=O)CCCC(=O)NCCCCCCN(CC(N)=O)C(=O)[C@H](CCC(C)C)NC(=O)[C@H](CN)NC(=O)[C@H](Cc2ccc(O)cc2)NC1=O (RPR[Nva]Y[Dap][hLeu][N(6-aminohexyl)Gly]-NH2; linker N-8 via Glutaryl) has an inhibition of 32%. For CCCC[C@H](NC(=O)[C@@H](N)CCCNC(=N)N)C(=O)N[C@@H](CCCNC(=N)N)C(=O)N[C@@H](CCC)C(=O)N[C@@H](Cc1ccc(O)cc1)C(=O)N[C@@H](CN)C(=O)N[C@@H](CCC(C)C)C(N)=O (H-R[Nle]R[Nva]Y[Dap][hLeu]-NH2), the inhibition was 82%. Compound CCC[C@H](NC(=O)[C@H](CCCNC(=N)N)NC(=O)[C@H](C)NC(=O)[C@@H](N)CCCNC(=N)N)C(=O)N[C@@H](Cc1ccc(O)cc1)C(=O)N[C@@H](CN)C(=O)N[C@@H](CCC(C)C)C(N)=O has an inhibition of 81%. CCC[C@@H]1NC(=O)[C@H](CCCNC(=N)N)NC(=O)[C@@H]2CCCN2C(=O)[C@H](CCCNC(=N)N)NC(=O)CCC(=O)NCCCCCCN(CC(N)=O)C(=O)[C@H](CCC(C)C)NC(=O)[C@H](CN)NC(=O)[C@H](Cc2ccc(O)cc2)NC1=O (RPR[Nva]Y[Dap][hLeu][N(6-aminohexyl)Gly]-NH2; linker N-8 via Suc) showed an inhibition of 25%. With CCC[C@H](NC(=O)[C@H](CCCNC(=N)N)NC(=O)[C@H]1CCCN1C(=O)[C@@H](N)CCCNC(=N)N)C(=O)N[C@@H](Cc1ccc(O)cc1)C(=O)N[C@@H](CN)C(=O)N[C@@H](CCC(C)C)C(N)=O the inhibition was “inactive”. In the case of CCC[C@@H]1NC(=O)[C@H](CCCNC(=N)N)NC(=O)CN(C(=O)[C@@H](N)CCCNC(=N)N)CCCCCCNC(=O)NCCCCCCN(CC(N)=O)C(=O)[C@H](CCC(C)C)NC(=O)[C@H](CN)NC(=O)[C@H](Cc2ccc(O)cc2)NC1=O (H-R[N(6-aminohexyl)Gly]R[Nva]Y[Dap][hLeu][N(6-aminohexyl)Gly]-NH2; linker 2-8 via CO), the inhibition is reported as 39%. With CCC[C@H](NC(=O)[C@H](CCCNC(=N)N)NC(=O)[C@@H](Cc1ccccc1)NC(=O)[C@@H](N)CCCNC(=N)N)C(=O)N[C@@H](Cc1ccc(O)cc1)C(=O)N[C@@H](CN)C(=O)N[C@@H](CCC(C)C)C(N)=O the inhibition was “inactive”. For CCC[C@H](NC(=O)[C@H](CCCNC(=N)N)NC(=O)[C@@H](CC(=O)O)NC(=O)[C@@H](N)CCCNC(=N)N)C(=O)N[C@@H](Cc1ccc(O)cc1)C(=O)N[C@@H](CN)C(=O)N[C@@H](CCC(C)C)C(N)=O, the inhibition was “inactive”. CCC[C@@H]1NC(=O)[C@H](CCCNC(=N)N)NC(=O)[C@@H]2CCCN2C(=O)[C@H](CCCNC(=N)N)NC(=O)CCCCCC(=O)NCCCCN(CC(N)=O)C(=O)[C@H](CCC(C)C)NC(=O)[C@H](CN)NC(=O)[C@H](Cc2ccc(O)cc2)NC1=O (RPR[Nva]Y[Dap][hLeu][Nlys]-NH2; linker N-8 via Heptanedioyl) gave an inhibition of 16%. Compound CCC[C@H](NC(=O)[C@H](CCCNC(=N)N)NC(=O)[C@@H](CCCCN)NC(=O)[C@@H](N)CCCNC(=N)N)C(=O)N[C@@H](Cc1ccc(O)cc1)C(=O)N[C@@H](CN)C(=O)N[C@@H](CCC(C)C)C(N)=O has an inhibition of 27%. CCC[C@@H]1NC(=O)[C@H](CCCNC(=N)N)NC(=O)CN(C(=O)[C@@H](N)CCCNC(=N)N)CCCNC(=O)NCCN(CC(N)=O)C(=O)[C@H](CCC(C)C)NC(=O)[C@H](CN)NC(=O)[C@H](Cc2ccc(O)cc2)NC1=O (H-R[NGly(3-aminopropyl)]R[Nva]Y[Dap][hLeu][N(2-Aminoethyl)Gly]-NH2; linker 2-8 via CO) showed an inhibition of 54%.

These compounds were tested against T1, RAC-alpha serine/threonine-protein kinase (assay: Inhibition of Akt using RPRTSSF peptide and [gamma32]ATP by cell-free radioactive assay).
Summary of the method: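 Same reaction: HisΔPHPKBEEEFlag (0.005 units), 50 mM Hepes pH 7.4, 0.1 mM EGTA, 0.1% 2-mercaptoethanol, 10 mM magnesium acetate, 3 μM RPRTSSF, 10 μM [γ32P]ATP. Peptide stock concentration determined by UV spectrophotometry; reference peptide run in every assay.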
For CCC[C@H](NC(=O)[C@H](CCCN=C(N)N)NC(=O)[C@H](CC1CCCCC1)NC(=O)[C@@H](N)CCCN=C(N)N)C(=O)N[C@@H](Cc1ccc(O)cc1)C(=O)N[C@@H](CN)C(=O)N[C@@H](CCC(C)C)C(N)=O (H-R[Cha]R[Nva]Y[Dap][hLeu]-NH2), the IC50 was 950 nM. CCC[C@H](NC(=O)[C@H](CCCN=C(N)N)NC(=O)CN(CCCN)C(=O)[C@@H](N)CCCN=C(N)N)C(=O)N[C@@H](Cc1ccc(O)cc1)C(=O)N[C@@H](CN)C(=O)N[C@@H](CCC(C)C)C(=O)N(CCN)CC(N)=O (H-R[Gly(N(CH2)3NH2)]R[Nva]Y[Dap][hLeu][Gly(N-2-aminoethyl)]-NH2) gave an IC50 of 320 nM. Compound CCC[C@H](NC(=O)[C@H](CCCN=C(N)N)NC(=O)CN(CCN)C(=O)[C@@H](N)CCCN=C(N)N)C(=O)N[C@@H](Cc1ccc(O)cc1)C(=O)N[C@@H](CN)C(=O)N[C@@H](CCC(C)C)C(=O)N(CCCN)CC(N)=O (H-R[Gly(N-2-aminoethyl)]R[Nva]Y[Dap][hLeu][Gly(N(CH2)3NH2)]-NH2) has an IC50 of 250 nM. CCC[C@H](NC(=O)[C@H](CCCN=C(N)N)NC(=O)[C@H](CN)NC(=O)[C@@H](N)CCCN=C(N)N)C(=O)N[C@@H](Cc1ccc(O)cc1)C(=O)N[C@@H](CN)C(=O)N[C@@H](CCC(C)C)C(N)=O gave an IC50 of 860 nM. CCC[C@H](NC(=O)[C@H](CCCN=C(N)N)NC(=O)CN(CCCCCCN)C(=O)[C@@H](N)CCCN=C(N)N)C(=O)N[C@@H](Cc1ccc(O)cc1)C(=O)N[C@@H](CN)C(=O)N[C@@H](CCC(C)C)C(=O)N(CCCCN)CC(N)=O (H-R[Gly(N-(CH2)6NH2)]R[Nva]Y[Dap][hLeu][Nlys]-NH2) was tested, and the IC50 was 160 nM. With CCC[C@H](NC(=O)[C@H](CCCN=C(N)N)NC(=O)CN(CCCCCCN)C(=O)[C@@H](N)CCCN=C(N)N)C(=O)N[C@@H](Cc1ccc(O)cc1)C(=O)N[C@@H](CN)C(=O)N[C@@H](CCC(C)C)C(=O)N(CCN)CC(N)=O (H-R[Gly(N-(CH2)6NH2)]R[Nva]Y[Dap][hLeu][Gly(N-2-aminoethyl)]-NH2) the IC50 was 320 nM. CCC[C@@H]1NC(=O)[C@H](CCCN=C(N)N)NC(=O)CN(C(=O)[C@@H](N)CCCN=C(N)N)CCCCCCNC(=O)NCCCCN(CC(N)=O)C(=O)[C@H](CCC(C)C)NC(=O)[C@H](CN)NC(=O)[C@H](Cc2ccc(O)cc2)NC1=O (H-R[N(6-aminohexyl)Gly]R[Nva]Y[Dap][hLeu][Nlys]-NH2; linker 2-8 via CO) was tested, and the IC50 was 280 nM. Compound CCC[C@H](NC(=O)[C@H](CCCN=C(N)N)NC(=O)CN(CCCCN)C(=O)[C@@H](N)CCCN=C(N)N)C(=O)N[C@@H](Cc1ccc(O)cc1)C(=O)N[C@@H](CN)C(=O)N[C@@H](CCC(C)C)C(=O)N(CCN)CC(N)=O (H-R[Nlys]R[Nva]Y[Dap][hLeu][Gly(N-2-aminoethyl)]-NH2) has an IC50 of 220 nM. Compound CCC[C@H](NC(=O)[C@H](CCCN=C(N)N)NC(=O)[C@H](CCCCN)NC(=O)[C@@H](N)CCCN=C(N)N)C(=O)N[C@@H](Cc1ccc(O)cc1)C(=O)N[C@@H](CN)C(=O)N[C@@H](CCC(C)C)C(N)=O has an IC50 of 2150 nM. With CCC[C@@H]1NC(=O)[C@H](CCCN=C(N)N)NC(=O)CN(C(=O)[C@@H](N)CCCN=C(N)N)CCCNC(=O)NCCCN(CC(N)=O)C(=O)[C@H](CCC(C)C)NC(=O)[C@H](CN)NC(=O)[C@H](Cc2ccc(O)cc2)NC1=O (H-R[NGly(3-aminopropyl)]R[Nva]Y[Dap][hLeu][NGly(3-aminopropyl)]-NH2; linker 2-8 via CO) the IC50 was 590 nM. In the case of CCC[C@@H]1NC(=O)[C@H](CCCN=C(N)N)NC(=O)CN(C(=O)[C@@H](N)CCCN=C(N)N)CCNC(=O)NCCCCN(CC(N)=O)C(=O)[C@H](CCC(C)C)NC(=O)[C@H](CN)NC(=O)[C@H](Cc2ccc(O)cc2)NC1=O (H-R[N(2-Aminoethyl)Gly]R[Nva]Y[Dap][hLeu][Nlys]-NH2; linker 2-8 via CO), the IC50 is reported as 282 nM. Compound CCC[C@H](NC(=O)[C@H](CCCN=C(N)N)NC(=O)CN(CCN)C(=O)[C@@H](N)CCCN=C(N)N)C(=O)N[C@@H](Cc1ccc(O)cc1)C(=O)N[C@@H](CN)C(=O)N[C@@H](CCC(C)C)C(=O)N(CCCCN)CC(N)=O (H-R[Gly(N-2-aminoethyl)]R[Nva]Y[Dap][hLeu][Nlys]-NH2) has an IC50 of 176 nM.
